Bioassay records deposited in PubChem BioAssay by several laboratories.
The list is not random: actives were taken first. Their share in the collection is about 2.6%.
SENP1 inh: human SENP1 catalytic domain inhibitors, primary screen, biochemical, FRET, uHTS; Sentrin-specific protease 1 (Homo sapiens), Q9P0U3; recombinant SENP1 catalytic domain, CyPet-SUMO1-YPet FRET cleavage; inhibition, % at 10 µM; actives 0.21% (n = 360,000);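 active = inhibition at least 30% at 10 µM, raw YFP signal under a set limit, fluorescence ratio 0.5 to 1.5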
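Assay system – human recombinant His6-tagged SENP1 catalytic domain enzyme · Input – SENP1 enzyme, 20 pM final · Buffer or medium – Tris pH 8 buffer plus EDTA, NaCl, BME, BSA, NP40, catalase · Schedule – 50 min reaction at room temperature · Technique – FRET read of cyan and yellow fluorescence · Control set – no-enzyme wells low, DMSO-plus-enzyme wells high control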
SENP8 block-1: SENP8 protease inhibitors, primary screen, biochemical, luminescence; Sentrin-specific protease 8 (Homo sapiens), Q96LD8; purified SENP8, Z-RLRGG-aminoluciferin cleavage; inhibition, % at 10 µM; actives 1.2% (n = 330,000); AID 2540, 2010; in the data active = inhibition above about 50%
SENP7 inh: SENP7 protease inhibitors, primary screen, biochemical, luminescence, uHTS; AID 434973, 2010; recombinant SENP7, Z-RLRGG-aminoluciferin luminescence, 40 min; inhibition, % at 5 µM; actives 1.5% (n = 330,000); Sentrin-specific protease 7 (Homo sapiens), Q9BQF6;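 active = inhibition above about 50% at the single test dose, limit read from the data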
Platelet DG rel: inhibitors of platelet dense granule secretion, primary screen, cell-based, MLPCN, human platelets. human platelet-rich plasma, SFLLRN dense granule ATP release, luminescence. inhibition, %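 (compounds screened at 7.5 µM in platelet-rich plasma)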. actives 0.22% (n = 300,000);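 active = mean replicate score, as percent of positive control, at or above 50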
SENP8 block-2: human SENP8 protease inhibitors, primary screen, biochemical, fluorescence, Nedd8 protein substrate, uHTS; recombinant SENP8; inhibition, % at 20 µM; actives 0.64% (n = 360,000); AID 602440, 2012; in the data active = inhibition mostly above about 40%, no sharp cut-off; inactive = mostly below about 27%
SENP6 block: SENP6 protease inhibitors, primary screen, biochemical, luminescence, uHTS | inhibition, % at 10 µM | Recombinant SENP6 catalytic domain, aminoluciferin luminescence | Sentrin-specific protease 6 (Homo sapiens), Q9GZR1 | actives 1.8% (n = 330,000) | AID 2599, 2010;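 active = inhibition above about 50% at the single tested dose, limit read from the data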
Target sequence (Q9GZR1 628-1112 limits assumed): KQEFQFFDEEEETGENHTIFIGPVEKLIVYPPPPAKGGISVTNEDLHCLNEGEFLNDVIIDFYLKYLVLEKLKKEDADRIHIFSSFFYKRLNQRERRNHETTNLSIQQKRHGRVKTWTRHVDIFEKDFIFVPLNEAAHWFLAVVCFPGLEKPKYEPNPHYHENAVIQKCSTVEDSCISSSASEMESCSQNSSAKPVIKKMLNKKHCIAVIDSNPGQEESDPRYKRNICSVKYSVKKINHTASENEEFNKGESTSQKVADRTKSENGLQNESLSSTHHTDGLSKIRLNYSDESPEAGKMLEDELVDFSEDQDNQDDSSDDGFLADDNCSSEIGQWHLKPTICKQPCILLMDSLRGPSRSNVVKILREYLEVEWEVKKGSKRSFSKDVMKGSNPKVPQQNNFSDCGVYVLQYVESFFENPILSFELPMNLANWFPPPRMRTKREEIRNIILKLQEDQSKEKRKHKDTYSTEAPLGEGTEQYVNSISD
SENP8 conf: human SENP8 protease inhibitors, confirmation, biochemical, Nedd8 protein substrate, single concentration; shares compounds with SENP8 block-2; purified SENP8, Nedd8-AMC/pro-Nedd8 cleavage fluorescence, 30 min; inhibition, % at 25 µM; actives 15% (n = 1,400); AID 624319, 2012; in the data active = inhibition mostly above about 39%, no sharp cut-off; inactive = mostly below about 34%
A number is an active result; - = inactive; . = no result given.

SMILES	SENP1 inh	SENP8 block-1	SENP7 inh	Platelet DG rel	SENP8 block-2	SENP6 block	SENP8 conf
CN(C)CCN(C(=O)c1ccc(N2C(=O)CCC2=O)cc1)c1nc2cc3c(cc2s1)OCO3	-	-	-	-	58.8	-	47.8
CCOc1ccc(C=NNc2ccc(S(=O)(=O)Nc3ccccc3C(=O)O)cc2[N+](=O)[O-])cc1	-	-	-	.	49.3	-	-
COc1ccc(-n2nnc3c(=O)n(CC(=O)Nc4ccc5c(c4)OCCO5)cnc32)cc1OC	-	-	-	-	-	-	.
CC(=O)C1=C(C)OC2(O)c3ccccc3C(=O)C12O (centres undefined)	-	-	-	-	88.0	-	94.5
CC(C)[C@@H](C(=O)NCC1CCCO1)N1C(=O)N2CCc3c([nH]c4ccccc34)[C@@]2(C)C1=O (some centres undefined)	-	-	-	-	51	-	-
Cc1c(Cl)cccc1NC(=S)NCCc1ccccn1	-	-	-	-	47	-	-
CC1=NN(c2ccc(C)c(C)c2)C(=O)C1C(c1cccc(O)c1)C1C(=O)N(c2ccc(C)c(C)c2)N=C1C (centres undefined)	-	-	-	-	81	-	52
Cc1cc(C)nc(NC(=NCCc2c[nH]c3ccccc23)NC(=O)C(C)(C)C)n1	-	-	-	-	46.4	-	-
O=C(NCCc1ccccc1)C(=O)NCC(c1ccco1)N1CCOCC1 (centres undefined)	-	-	-	-	43	-	-
CCCCOC(=O)C1=C(C)NC2(O)c3ccccc3C(=O)C12O (centres undefined)	-	-	-	-	46	-	65
Cc1nc(-[n+]2nc(-c3ccncc3)nn2-c2ccccc2)sc1C	-	.	.	.	41	.	-
C=CCc1ccc(OC(=O)c2ccccc2)c(OC)c1	-	-	-	-	48	-	-
C/C(=N\Nc1nc2ccccc2[nH]1)c1ccc([N+](=O)[O-])cc1	-	-	-	-	54	-	-
CCOc1ccc(NC(=S)Nc2cc(OC)c(Cl)cc2OC)cc1	-	-	-	-	44	-	-
Cn1c(/C(C#N)=C(\O)c2ccc(Cl)s2)nc2ccccc21	-	-	-	-	-	-	.
CCOC(=O)N1CCN(C(=O)COC(=O)c2cc(C)ccc2C)CC1	-	-	-	.	-	-	.
COC(=O)c1c(SCC(=O)Nc2ccc(C)c(C)c2)nc(=O)[nH]c1C	-	-	-	-	43.9	-	-
Cc1ccc(F)c(S(=O)(=O)NC(=O)C2(C)CCN2C(=O)CC(c2ccccc2)c2ccccc2)c1 (centres undefined)	-	.	.	.	-	.	.
Cc1ccc(C(=O)Nc2ccc3nc(C)sc3c2)s1	-	-	-	-	-	-	.
COc1cc(C(c2c(C)[nH][nH]c2=O)c2c(C)[nH][nH]c2=O)ccc1OS(=O)(=O)c1ccc(C)cc1	-	-	-	-	56	-	-
CCOCCSc1nc2c(c(=O)[nH]c(=O)n2C)n1CCCc1ccccc1	-	-	-	-	44	-	-
O=C1CC(c2ccco2)CC(O)=C1C=NCC1CCNCC1 (centres undefined)	-	-	-	-	65	-	-
Cc1cc([N+](=O)[O-])nn1CCCC(=O)N1CCN(c2ccccc2)CC1	-	-	-	-	41	-	-
COc1ccccc1NS(=O)(=O)c1cccc(C(=O)N/N=C/c2c(CO)cnc(C)c2O)c1	-	-	-	.	-	-	.
C=CCn1c(C)cc(C(=O)COC(=O)c2cncc(Br)c2)c1C	-	-	-	.	-	-	.
SMILES	SENP1 inh	SENP8 block-1	SENP7 inh	Platelet DG rel	SENP8 block-2	SENP6 block	SENP8 conf
CN(C)/N=C/C=C1\CCC/C(=C/c2cccs2)C1=O	-	-	-	-	-	-	.
COc1ccc(CN2C(=O)CN(S(C)(=O)=O)CC2(C)C(=O)Nc2ccc3c(c2)OCCO3)cc1OC (centres undefined)	-	.	.	.	-	.	.
Cc1nnc(Sc2cc(NCCO)c([N+](=O)[O-])c3nonc23)s1	-	.	.	-	-	.	.
CCN1CCN(S(=O)(=O)c2c(C)[nH]c(C)c2C(=O)N2CCCCC2)CC1	-	-	-	-	-	-	.
COC(=O)c1cnc(Nc2cccc(C(F)(F)F)c2)c([N+](=O)[O-])c1	-	-	-	-	32.8	-	-
COc1ccc(N/C=C/C(=O)c2ccc(Cl)cc2)cc1	-	-	-	-	-	-	.
COCCCNC(=O)c1ccc2c(c1)OCO2	-	-	-	-	45	-	-
CC(C)N1C(=O)CCC1C(=O)N1CCCc2ccccc21 (centres undefined)	-	-	-	-	41	-	67
CC(Sc1nnnn1C)C(=O)Nc1nc(-c2ccc(F)c(F)c2)cs1 (centres undefined)	-	-	-	.	-	-	.
O=C(CN1CCc2ccccc2C1)N1CCN(S(=O)(=O)c2ccccc2)CC1	-	-	-	-	46.3	-	-
Cc1nn(Cc2ccc(Cl)cc2Cl)c(C)c1NC(=O)Cn1nc([N+](=O)[O-])c(Cl)c1C	-	-	-	-	53.6	-	-
CCOc1ccc(NS(=O)(=O)c2ccc(Cl)c(N=Nc3c(O)[nH]c(=S)[nH]c3=O)c2)cc1Br	-	.	.	.	40	.	-
O=C(CCl)NC(Cc1ccccc1)C(=O)OCC(=O)c1ccc(-c2ccccc2)cc1 (centres undefined)	-	.	.	.	-	.	.
COc1ccc(C)cc1NC(=O)n1ncc2cc(Cl)ccc21	-	-	-	-	-	-	.
Cc1ccnc(Nc2nc(-c3ccc(Cl)cc3)cs2)c1	-	-	-	-	-	-	.
O=C(O)c1ccc(Cl)c2c1C1C=CCC1C(c1ccccn1)N2 (centres undefined)	.	-	-	-	.	-	.
COC/C=C/C1=CC2=CC(=O)C(C)(OC(=O)c3cnc4ccccc4n3)C(=O)C2=CN1CCOC (centres undefined)	-	-	-	-	54	-	47
COCC(=O)N1CCN(c2ccc([N+](=O)[O-])cc2)CC1	-	-	-	-	42	-	-
CCN(CC)c1ccc2nc3ccccc3[n+](CC)c2c1	-	-	-	-	-	-	.
O=C(N/N=C/c1ccccn1)c1cccc(S(=O)(=O)N2CCCC2)c1	-	-	-	-	45	-	-
O=C(NC(=S)NNC(=O)c1cccs1)c1ccccc1	-	-	-	-	-	-	.
